{"source": "PubChem BioAssay AID504899", "about": "(The Scripps Research Institute Molecular Screening Center, 2011)", "test_system": "DIO C57BL/6 mice, hepatic G6Pase mRNA, 15 mg/kg ip 6 d", "test": "hepatic gluconeogenesis reduction in obese mice, late-stage follow-up, in vivo study for RORA inverse agonist project, diet-induced obese mice, pyruvate tolerance test, powder sample (AID 504899)", "conditions": "stronger effect = lower value", "summary_of_the_method": "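Test system: obese high-fat-fed male C57BL/6 mice, 30 weeks old. Control set: vehicle-dosed obese mice as reference. Doses: 15 mg/kg ip b.i.d. for 6 days. Schedule: 6 h fasting, glucose 0–60 min after pyruvate. Measured by: glucometer blood glucose plus liver gene mRNA. Probe or stimulus: pyruvate 2 g/kg ip.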"}
{"molecule": "O=S(=O)(Nc1ccc(C(O)(C(F)(F)F)C(F)(F)F)cc1)c1cccs1", "values": [{"measurement": "PEPCK mRNA expression", "setting": "DIO C57BL/6 mice, 15 mg/kg ip 6 d, measured here: hepatic PEPCK mRNA, % control", "value": 51, "unit": "%"}, {"measurement": "blood glucose", "setting": "DIO C57BL/6 mice, 15 mg/kg ip 6 d, measured here: pyruvate tolerance test blood glucose", "value": 76, "unit": "%"}, {"measurement": "G6Pase mRNA expression", "setting": "dose or concentration not given here", "value": 52, "unit": "%"}]}
